Holding throughout (assay type): functional
The species named for assay [1] is Rattus norvegicus. Description: Antiovulatory activity was expressed as the percentage of 10 rats blocked at a dose 3 ug. Summed up: (§1)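 Sprague-Dawley rats given peptide by subcutaneous injection at noon on the day of proestrus, in 40% propane-1,2-diol–0.9% saline vehicle. Oviducts examined for ova the following day.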
Assay [2] is filed under the species Rattus norvegicus. Description: Antiovulatory activity was expressed as the percentage of 8 rats blocked at a dose 3 ug. Summed up: as §1
Assay [3] is filed under the species Rattus norvegicus. Description: Antiovulatory activity was expressed as the percentage of 8 rats blocked at a dose 1 ug. Summed up: as §1
For assay [4], the species on record is Rattus norvegicus. Description: Antiovulatory activity was expressed as the percentage of 8 rats blocked at a dose 7.5 ug. In a few lines:
as §1

The species named for assay [5] is Rattus norvegicus. Kind of assay: Antiovulatory activity was expressed as the percentage of 9 rats blocked at a dose 3 ug. Summed up:
as §1

For assay [6], the species on record is Rattus norvegicus. Description: Antiovulatory activity was expressed as the percentage of 10 rats blocked at a dose 0.5 ug. In a few lines: as §1
Assay [7] is filed under the species Rattus norvegicus. Kind of assay: Antiovulatory activity was expressed as the percentage of 9 rats blocked at a dose 1 ug. Summed up: as §1
Assay [8] is filed under the species Rattus norvegicus. Description: Antiovulatory activity was expressed as the percentage of 16 rats blocked at a dose 1 ug. Summed up: as §1
The species named for assay [9] is Rattus norvegicus. Description: Antiovulatory activity was expressed as the percentage of 7 rats blocked at a dose 3 ug. In a few lines: as §1
For assay [10], the species on record is Rattus norvegicus. Description: Antiovulatory activity was expressed as the percentage of 9 rats blocked at a dose 7.5 ug. Summed up: as §1
For assay [11], the species on record is Rattus norvegicus. Description: Antiovulatory activity was expressed as the percentage of 11 rats blocked at a dose 1 ug. In a few lines: as §1
For assay [12], the species on record is Rattus norvegicus. Kind of assay: Antiovulatory activity was expressed as the percentage of 11 rats blocked at a dose 0.5 ug. In a few lines: as §1
Assay [13] is filed under the species Rattus norvegicus. Kind of assay: Antiovulatory activity was expressed as the percentage of 10 rats blocked at a dose 1 ug. In a few lines: as §1
The species entered for assay [14] is Rattus norvegicus. Description: Antiovulatory activity was expressed as the percentage of 10 rats blocked at a dose 1.5 ug. In a few lines: as §1

Non-standard residues stand in square brackets, D forms with d. Residues, ends and D or L forms follow the SMILES beside them. d(hArg(Et2)) = CCN=C(NCC)NCCCC[C@@H](N)C(=O)O; dPhe(4-Cl) = N[C@H](Cc1ccc(Cl)cc1)C(=O)O; d2Nal = N[C@H](Cc1ccc2ccccc2c1)C(=O)O

`CC(=O)N[C@H](Cc1ccc2ccccc2c1)C(=O)N[C@H](Cc1ccc2ccccc2c1)C(=O)N[C@H](Cc1c[nH]cn1)C(=O)N[C@@H](CO)C(=O)N[C@@H](Cc1ccc(O)cc1)C(=O)N[C@H](CCCN=C(N)N)C(=O)N[C@@H](Cc1ccccc1)C(=O)N[C@@H](CCCN=C(N)N)C(=O)N1CCC[C@H]1C(=O)N[C@H](C)C(N)=O` showed an Antiovulatory activity in the assay listed under Rattus norvegicus [1] of 0%. Turning to `CC(=O)N[C@H](Cc1ccc2ccccc2c1)C(=O)N[C@H](Cc1ccc(Cl)cc1)C(=O)N[C@H](Cc1ccc(Cl)cc1)C(=O)N[C@@H](CO)C(=O)N[C@@H](Cc1ccc(O)cc1)C(=O)N[C@H](CCCN=C(N)N)C(=O)N[C@@H](Cc1ccccc1)C(=O)N[C@@H](CCCN=C(N)N)C(=O)N1CCC[C@H]1C(=O)N[C@H](C)C(N)=O`, the Antiovulatory activity in the assay listed under Rattus norvegicus [2] was 63%; in the assay filed under Rattus norvegicus [3], 0%.

For `CC(=O)N[C@H](Cc1ccc(Cl)cc1)C(=O)N[C@H](Cc1ccc(Cl)cc1)C(=O)N[C@H](Cc1c[nH]c2ccccc12)C(=O)N[C@@H](CO)C(=O)N[C@@H](Cc1ccc(O)cc1)C(=O)N[C@H](Cc1ccc2ccccc2c1)C(=O)N[C@@H](Cc1ccccc1)C(=O)N[C@@H](CCCN=C(N)N)C(=O)N1CCC[C@H]1C(=O)N[C@H](C)C(N)=O`, in the assay filed under Rattus norvegicus [4], the Antiovulatory activity came out at 0%. With `CC(=O)N[C@H](Cc1ccc2ccccc2c1)C(=O)N[C@H](Cc1ccc2ccccc2c1)C(=O)N[C@H](Cc1ccc2ccccc2c1)C(=O)N[C@@H](CO)C(=O)N[C@@H](Cc1ccc(O)cc1)C(=O)N[C@H](CCCN=C(N)N)C(=O)N[C@@H](Cc1ccccc1)C(=O)N[C@@H](CCCN=C(N)N)C(=O)N1CCC[C@H]1C(=O)N[C@H](C)C(N)=O`, the Antiovulatory activity in the assay listed under Rattus norvegicus [5] stood at 15%.

In the assay filed under Rattus norvegicus [1], `CC(=O)N[C@H](Cc1c[nH]c2ccccc12)C(=O)N[C@H](Cc1ccccc1)C(=O)N[C@H](Cc1ccccc1)C(=O)N[C@@H](CO)C(=O)N[C@@H](Cc1ccc(O)cc1)C(=O)N[C@H](CCCN=C(N)N)C(=O)N[C@@H](Cc1ccccc1)C(=O)N[C@@H](CCCN=C(N)N)C(=O)N1CCC[C@H]1C(=O)N[C@H](C)C(N)=O` returned an Antiovulatory activity of 0%. With `CC(=O)N[C@H](Cc1ccccc1)C(=O)N[C@H](Cc1ccccc1)C(=O)N[C@H](Cc1ccccc1)C(=O)N[C@@H](CO)C(=O)N[C@@H](Cc1ccc(O)cc1)C(=O)N[C@H](CCCN=C(N)N)C(=O)N[C@@H](Cc1ccccc1)C(=O)N[C@@H](CCCN=C(N)N)C(=O)N1CCC[C@H]1C(=O)N[C@H](C)C(N)=O`, in the assay listed under Rattus norvegicus [2], the Antiovulatory activity came out at 0%.

`CC(=O)N[C@H](Cc1ccc(Cl)cc1)C(=O)N[C@H](Cc1ccccc1)C(=O)N[C@H](Cc1ccccc1)C(=O)N[C@@H](CO)C(=O)N[C@@H](Cc1ccc(O)cc1)C(=O)N[C@H](CCCN=C(N)N)C(=O)N[C@@H](Cc1ccccc1)C(=O)N[C@@H](CCCN=C(N)N)C(=O)N1CCC[C@H]1C(=O)N[C@H](C)C(N)=O` displayed an Antiovulatory activity in the assay listed under Rattus norvegicus [2] of 63%. In the case of `CC(=O)N[C@H](Cc1ccc2ccccc2c1)C(=O)N[C@H](Cc1ccc(Cl)cc1)C(=O)N[C@H](Cc1ccccc1)C(=O)N[C@@H](CO)C(=O)N[C@@H](Cc1ccc(O)cc1)C(=O)N[C@H](CCCN=C(N)N)C(=O)N[C@@H](Cc1ccccc1)C(=O)N[C@@H](CCCN=C(N)N)C(=O)N1CCC[C@H]1C(=O)N[C@H](C)C(N)=O`, the figures for the Antiovulatory activity in the assay filed under Rattus norvegicus [6] and in the assay listed under Rattus norvegicus [7] were 10% and 56%, respectively. Consider `CC(=O)N[C@H](Cc1ccc2ccccc2c1)C(=O)N[C@H](Cc1ccc2ccccc2c1)C(=O)N[C@H](Cc1ccccc1)C(=O)N[C@@H](CO)C(=O)N[C@@H](Cc1ccc(O)cc1)C(=O)N[C@H](CCCN=C(N)N)C(=O)N[C@@H](Cc1ccccc1)C(=O)N[C@@H](CCCN=C(N)N)C(=O)N1CCC[C@H]1C(=O)N[C@H](C)C(N)=O`, for which the Antiovulatory activity in the assay listed under Rattus norvegicus [1] is 100%. As for `CC(=O)N[C@H](Cc1ccc2ccccc2c1)C(=O)N[C@H](Cc1ccccc1)C(=O)N[C@H](Cc1ccc(O)cc1)C(=O)N[C@@H](CO)C(=O)N[C@@H](Cc1ccc(O)cc1)C(=O)N[C@H](CCCN=C(N)N)C(=O)N[C@@H](Cc1ccccc1)C(=O)N[C@@H](CCCN=C(N)N)C(=O)N1CCC[C@H]1C(=O)N[C@H](C)C(N)=O`, the Antiovulatory activity in the assay listed under Rattus norvegicus [7] amounted to 0%. `CC(=O)N[C@H](Cc1ccc2ccccc2c1)C(=O)N[C@H](Cc1ccc(O)cc1)C(=O)N[C@H](Cc1ccc(O)cc1)C(=O)N[C@@H](CO)C(=O)N[C@@H](Cc1ccc(O)cc1)C(=O)N[C@H](CCCN=C(N)N)C(=O)N[C@@H](Cc1ccccc1)C(=O)N[C@@H](CCCN=C(N)N)C(=O)N1CCC[C@H]1C(=O)N[C@H](C)C(N)=O` displayed an Antiovulatory activity in the assay listed under Rattus norvegicus [3] of 0%. `CC(=O)N[C@H](Cc1ccc2ccccc2c1)C(=O)N[C@H](Cc1ccc(O)cc1)C(=O)N[C@H](Cc1ccccc1)C(=O)N[C@@H](CO)C(=O)N[C@@H](Cc1ccc(O)cc1)C(=O)N[C@H](CCCN=C(N)N)C(=O)N[C@@H](Cc1ccccc1)C(=O)N[C@@H](CCCN=C(N)N)C(=O)N1CCC[C@H]1C(=O)N[C@H](C)C(N)=O`: the Antiovulatory activity in the assay listed under Rattus norvegicus [8] is 0%; in the assay filed under Rattus norvegicus [9] it was 14%. Consider `CC(=O)N[C@H](Cc1ccc2ccccc2c1)C(=O)N[C@H](Cc1ccccc1)C(=O)N[C@H](Cc1ccccc1)C(=O)N[C@@H](CO)C(=O)N[C@@H](Cc1ccc(O)cc1)C(=O)N[C@H](CCCN=C(N)N)C(=O)N[C@@H](CC1CCCCC1)C(=O)N[C@@H](CCCN=C(N)N)C(=O)N1CCC[C@H]1C(=O)N[C@H](C)C(N)=O`, for which the Antiovulatory activity in the assay listed under Rattus norvegicus [6] is given as 80%.

Turning to `CC(=O)N[C@H](Cc1ccc(Cl)cc1)C(=O)N[C@H](Cc1ccc(Cl)cc1)C(=O)N[C@H](Cc1c[nH]c2ccccc12)C(=O)N[C@@H](CO)C(=O)N[C@@H](Cc1ccc(O)cc1)C(=O)N[C@H](Cc1ccccc1)C(=O)N[C@@H](Cc1ccccc1)C(=O)N[C@@H](CCCN=C(N)N)C(=O)N1CCC[C@H]1C(=O)N[C@H](C)C(N)=O`, the Antiovulatory activity in the assay listed under Rattus norvegicus [4] amounted to 8%. On to `CC(=O)N[C@H](Cc1ccc2ccccc2c1)C(=O)N[C@H](Cc1ccc2ccccc2c1)C(=O)N[C@H](Cc1c(F)c(F)c(F)c(F)c1F)C(=O)N[C@@H](CO)C(=O)N[C@@H](Cc1ccc(O)cc1)C(=O)N[C@H](CCCN=C(N)N)C(=O)N[C@@H](Cc1ccccc1)C(=O)N[C@@H](CCCN=C(N)N)C(=O)N1CCC[C@H]1C(=O)N[C@H](C)C(N)=O`, for which the Antiovulatory activity in the assay listed under Rattus norvegicus [10] is recorded as 0%. Turning to `CC(=O)N[C@H](Cc1ccc2ccccc2c1)C(=O)N[C@H](Cc1ccc2ccccc2c1)C(=O)N[C@H](Cc1ccc(O)cc1)C(=O)N[C@@H](CO)C(=O)N[C@@H](Cc1ccc(O)cc1)C(=O)N[C@H](CCCN=C(N)N)C(=O)N[C@@H](Cc1ccccc1)C(=O)N[C@@H](CCCN=C(N)N)C(=O)N1CCC[C@H]1C(=O)N[C@H](C)C(N)=O`, the Antiovulatory activity was 9% in the assay filed under Rattus norvegicus [11], 38% in the assay filed under Rattus norvegicus [2] and 100% in the assay filed under Rattus norvegicus [10]. In the assay listed under Rattus norvegicus [3], `CCNC(=NCCCC[C@@H](NC(=O)[C@H](Cc1ccc(O)cc1)NC(=O)[C@H](CO)NC(=O)[C@@H](Cc1c[nH]c2ccccc12)NC(=O)[C@@H](Cc1ccc(Cl)cc1)NC(=O)[C@@H](Cc1ccc2ccccc2c1)NC(C)=O)C(=O)N[C@@H](Cc1ccccc1)C(=O)N[C@@H](CCCN=C(N)N)C(=O)N1CCC[C@H]1C(=O)N[C@H](C)C(N)=O)NCC` (Ac-[d2Nal][dPhe(4-Cl)][dW]SY[d(hArg(Et2))]FRP[dA]-NH2) returned an Antiovulatory activity of 63%.

In the assay filed under Rattus norvegicus [12], `CC(=O)N[C@H](Cc1ccc2ccccc2c1)C(=O)N[C@H](Cc1ccc(Cl)cc1)C(=O)N[C@H](Cc1c[nH]c2ccccc12)C(=O)N[C@@H](CO)C(=O)N[C@@H](Cc1ccc(O)cc1)C(=O)N[C@H](CCCN=C(N)N)C(=O)N[C@@H](Cc1ccccc1)C(=O)N[C@@H](CCCN=C(N)N)C(=O)N1CCC[C@H]1C(=O)N[C@H](C)C(N)=O` (HELM PEPTIDE1{[ac].[O=C([C@@H](Cc1ccc2ccccc2c1)N[*:1])[*:2]].[O=C([C@@H](Cc1ccc(Cl)cc1)N[*:1])[*:2]].[dW].S.Y.[dR].F.R.P.[dA].[am]}$$$$V2.0) returned an Antiovulatory activity of 64%. Consider `CC(=O)N[C@H](Cc1ccc(Cl)cc1)C(=O)N[C@H](Cc1ccc(Cl)cc1)C(=O)N[C@H](Cc1c[nH]c2ccccc12)C(=O)N[C@@H](CO)C(=O)N[C@@H](Cc1ccc(O)cc1)C(=O)N[C@H](CCCN=C(N)N)C(=O)N[C@@H](Cc1ccccc1)C(=O)N[C@@H](CCCN=C(N)N)C(=O)N1CCC[C@H]1C(=O)N[C@H](C)C(N)=O` (HELM PEPTIDE1{[ac].[O=C([C@@H](Cc1ccc(Cl)cc1)N[*:1])[*:2]].[O=C([C@@H](Cc1ccc(Cl)cc1)N[*:1])[*:2]].[dW].S.Y.[dR].F.R.P.[dA].[am]}$$$$V2.0), for which the figures for the Antiovulatory activity in the assay filed under Rattus norvegicus [13] and in the assay filed under Rattus norvegicus [1] were 70% and 100%, respectively. As to `CC(=O)N[C@H](Cc1ccc(Cl)cc1)C(=O)N[C@H](Cc1ccc(Cl)cc1)C(=O)N[C@H](Cc1c[nH]c2ccccc12)C(=O)N[C@@H](CO)C(=O)N[C@@H](Cc1ccc(O)cc1)C(=O)N[C@H](CCCN=C(N)N)C(=O)N[C@@H](CC(C)C)C(=O)N[C@@H](CCCN=C(N)N)C(=O)N1CCC[C@H]1C(=O)N[C@H](C)C(N)=O` (HELM PEPTIDE1{[ac].[O=C([C@@H](Cc1ccc(Cl)cc1)N[*:1])[*:2]].[O=C([C@@H](Cc1ccc(Cl)cc1)N[*:1])[*:2]].[dW].S.Y.[dR].L.R.P.[dA].[am]}$$$$V2.0), the Antiovulatory activity in the assay listed under Rattus norvegicus [14] is reported as 10%; in the assay listed under Rattus norvegicus [5], 67%.

These data come from ChEMBL document CHEMBL1123924, “Structure-activity studies of antagonists of luteinizing hormone-releasing hormone with emphasis on the amino-terminal region” (1987).
